Laboratory results as given in ChEMBL document CHEMBL3421570, “Combinatorial Libraries As a Tool for the Discovery of Novel, Broad-Spectrum Antibacterial Agents Targeting the ESKAPE Pathogens” (J Med Chem, 2015).
Values after ≈ are worked out from the molar mass of the structure shown. Active and inactive are the calls of the source. No cut-off for these calls is given here.

Columns and labels:
Klebsiella pneumoniae [1] = assay: Antimicrobial activity against Klebsiella pneumoniae assessed as inhibition of microbial growth at 45 uM after 24 hrs; assay type: functional, organism-based
How it was run: (§1)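 Broth microdilution single-concentration read: overnight cultures diluted 1:1000, compound in DMF (≤2.0%) added, 37°C for 24 h, growth inhibition scored visually by lack of turbidity; triplicate. Gram-positives grown in TSB, Gram-negatives in LB.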

Pseudomonas aeruginosa [2] = assay: Bactericidal activity against Pseudomonas aeruginosa after 24 hrs; assay type: functional
[3] = Selectivity index, ratio of IC50 for human A549 cells to MIC for Klebsiella pneumoniae
Acinetobacter baumannii [4] = assay: Ratio of MIC for Acinetobacter baumannii measured after 8 cycle passage to MIC for wild type Acinetobacter baumannii; assay type: functional
[5] = Induction of hemolysis in human RBC at 10 uM incubated for 15 mins; assay type: cell-based, Erythrocyte; conditions: red blood cells, read-out: Activity
How it was run: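 Human RBCs from whole blood, resuspended 20% v/v in HA buffer (NaCl, CaCl2), compound 10 μM, 15 min at 37°C. Centrifuged 5,500 g for 1 min, supernatant OD543 read. Percent hemolysis against DMF vehicle (0%) and 1.0% Triton X-100 (100%); triplicate.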

[6] = Selectivity index, ratio of IC50 for human A549 cells to MIC for Staphylococcus aureus
Enterobacter cloacae [7] = assay: Antimicrobial activity against Enterobacter cloacae assessed as inhibition of microbial growth after 24 hrs; assay type: functional
How it was run: (§2)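 Broth microdilution against multidrug-resistant clinical ESKAPE isolates. Overnight cultures (TSB for Gram-positives, LB for Gram-negatives) diluted 1:1000 in fresh medium, compound in DMF (≤2.0% DMF) added at decreasing concentrations, 37°C.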

Acinetobacter baumannii [8] = assay: Bactericidal activity against Acinetobacter baumannii after 24 hrs; assay type: functional
Staphylococcus aureus [9] = assay: Antibiofilm activity against Staphylococcus aureus incubated for 24 hrs followed by biofilm resuspension in PBS and measured after 24 hrs; assay type: functional
How it was run: (§3)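 Biofilms grown 24 h in 96-well plates from overnight cultures standardized to OD600 0.5 in fresh medium (human serum only for S. aureus; TSB for Gram-positives, LB for Gram-negatives). Medium then replaced with fresh medium containing a concentration range above and below MIC, 37°C overnight. After 24 h biofilm resuspended in PBS, serially diluted, plated in duplicate, CFU counted after 24 h at 37°C. Activity relative to untreated; three technical replicates; MBEC50 reported.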

Staphylococcus aureus [10] = assay: Effect on bacterial density of methicillin-resistant Staphylococcus aureus at MIC measured over 2 hrs period by time kill assay; assay type: functional, organism-based
Staphylococcus aureus [11] = assay: Ratio of MIC for Staphylococcus aureus measured after 8 cycle passage to MIC for wild type Staphylococcus aureus; assay type: functional
Acinetobacter baumannii [12] = assay: Antimicrobial activity against Acinetobacter baumannii assessed as inhibition of microbial growth after 24 hrs; assay type: functional; how it was run: as §2
Pseudomonas aeruginosa [13] = assay: Induction of spontaneous mutation in Pseudomonas aeruginosa at 2 to 10 MIC; assay type: functional, organism-based; conditions: 2 to 10 x MIC
Staphylococcus aureus [14] = assay: Antimicrobial activity against Staphylococcus aureus USA300 strain FPR3757 infected in mouse model of lethal peritonitis assessed as mouse survival at 2 uM, im dosed 1 hr post infection and measured after 5 days post infection; assay type: functional, organism-based
How it was run: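 Mice, six per group, infected i.p. with 1 × 10^8 CFU ml−1 S. aureus USA300 FPR3757 in PBS with 5% mucin. Compound given i.m. at 2 μM 1 h later; vehicle 45% w/v (2-hydroxypropyl)-β-cyclodextrin in water i.v.; vancomycin i.v. as control. Monitored twice daily for 5 days, pre-moribund animals euthanized. Survival compared by log-rank test.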

Klebsiella pneumoniae [15] = assay: Bactericidal activity against Klebsiella pneumoniae after 24 hrs; assay type: functional
Enterococcus faecium [16] = assay: Antimicrobial activity against Enterococcus faecium assessed as inhibition of microbial growth after 24 hrs; assay type: functional; how it was run: as §2
Klebsiella pneumoniae [17] = assay: Antibiofilm activity against Klebsiella pneumoniae incubated for 24 hrs followed by biofilm resuspension in PBS and measured after 24 hrs; assay type: functional; how it was run: as §3
Staphylococcus aureus [18] = assay: Bactericidal activity against methicillin-resistant Staphylococcus aureus assessed as cell survival recovery at MIC measured after drug wash out after 120 mins by time kill assay; assay type: functional
How it was run: (§4)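 MRSA from stationary phase was regrown 3 h in TSB and seeded at OD600 0.5. […] After 120 min, cells were centrifuged and washed, serially diluted and plated for CFU. Percent recovery is relative to no-drug controls.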

[19] = Selectivity index, ratio of IC50 for human A549 cells to MIC for Pseudomonas aeruginosa
Enterobacter cloacae [20] = assay: Induction of spontaneous mutation in Enterobacter cloacae at 2 to 10 MIC; assay type: functional, organism-based
Pseudomonas aeruginosa [21] = assay: Antimicrobial activity against Pseudomonas aeruginosa assessed as inhibition of microbial growth after 24 hrs; assay type: functional; how it was run: as §2
A549 = assay: Cytotoxicity against human A549 cells after 48 hrs by MTT assay; assay type: cell-based; conditions: A549, 48 h
How it was run: (§5)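 A549 cells grown in F-12K with L-glutamine, 10% FBS, 1% penicillin-streptomycin, seeded at 1.0 × 10^5 ml−1, allowed to adhere 24 h (37°C, 5% CO2), then exposed to compound in 45% w/v (2-hydroxypropyl)-β-cyclodextrin vehicle for 48 h. MTT 4 h, formazan solubilized in DMSO, absorbance 540 nm. Percent recovery versus vehicle-only; IC50 derived; at least three independent experiments.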

Pseudomonas aeruginosa [22] = assay: Antimicrobial activity against Pseudomonas aeruginosa isolate 1414 assessed as inhibition of microbial growth in presence of 100 uM efflux pump inhibitor reserpine after 24 hrs; assay type: functional, organism-based
[23] = Cytotoxicity against human A549 cells assessed as cell viability recovery up to 125 uM after 48 hrs by MTT assay; assay type: cell-based; conditions: read-out: Activity; how it was run: as §5
Enterococcus faecium [24] = assay: Antimicrobial activity against Enterococcus faecium assessed as inhibition of microbial growth at 45 uM after 24 hrs; assay type: functional, organism-based; how it was run: as §1
Enterobacter cloacae [25] = assay: Antibiofilm activity against Enterobacter cloacae incubated for 24 hrs followed by biofilm resuspension in PBS and measured after 24 hrs; assay type: functional; how it was run: as §3
Klebsiella pneumoniae [26] = assay: Ratio of MIC for Klebsiella pneumoniae measured after 8 cycle passage to MIC for wild type Klebsiella pneumoniae; assay type: functional
Staphylococcus aureus [27] = assay: Induction of spontaneous mutation in Staphylococcus aureus at 2 to 10 MIC; assay type: functional, organism-based
[28] = Selectivity index, ratio of IC50 for human A549 cells to MIC for Enterococcus faecium
Acinetobacter baumannii [29] = assay: Antibiofilm activity against Acinetobacter baumannii incubated for 24 hrs followed by biofilm resuspension in PBS and measured after 24 hrs; assay type: functional; how it was run: as §3
Enterobacter cloacae [30] = assay: Bactericidal activity against Enterobacter cloacae after 24 hrs; assay type: functional
Staphylococcus aureus [31] = assay: Antimicrobial activity against Staphylococcus aureus assessed as inhibition of microbial growth after 24 hrs; assay type: functional; how it was run: as §2
Enterobacter cloacae [32] = assay: Ratio of MIC for Enterobacter cloacae measured after 8 cycle passage to MIC for wild type Enterobacter cloacae; assay type: functional
Enterococcus faecium [33] = assay: Bactericidal activity against Enterococcus faecium after 24 hrs; assay type: functional
Staphylococcus aureus [34] = assay: Bactericidal activity against Staphylococcus aureus after 24 hrs; assay type: functional
Enterobacter cloacae [35] = assay: Antimicrobial activity against Enterobacter cloacae assessed as inhibition of microbial growth at 45 uM after 24 hrs; assay type: functional, organism-based; how it was run: as §1
Enterococcus faecium [36] = assay: Induction of spontaneous mutation in Enterococcus faecium at 2 to 10 MIC; assay type: functional, organism-based
Enterococcus faecium [37] = assay: Antibiofilm activity against Enterococcus faecium incubated for 24 hrs followed by biofilm resuspension in PBS and measured after 24 hrs; assay type: functional; how it was run: as §3
Klebsiella pneumoniae [38] = assay: Induction of spontaneous mutation in Klebsiella pneumoniae at 2 to 10 MIC; assay type: functional, organism-based
[39] = Selectivity index, ratio of IC50 for human A549 cells to MIC for Enterobacter cloacae
[40] = Selectivity index, ratio of IC50 for human A549 cells to MIC for Acinetobacter baumannii
Acinetobacter baumannii [41] = assay: Induction of spontaneous mutation in Acinetobacter baumannii at 2 to 10 MIC; assay type: functional, organism-based
[42] = Cytotoxicity against human A549 cells assessed as cell viability recovery at 225 uM after 48 hrs by MTT assay; assay type: cell-based; conditions: read-out: Activity; how it was run: as §5
Acinetobacter baumannii [43] = assay: Antimicrobial activity against Acinetobacter baumannii assessed as inhibition of microbial growth at 45 uM after 24 hrs; assay type: functional, organism-based; how it was run: as §1
Pseudomonas aeruginosa [44] = assay: Antibiofilm activity against Pseudomonas aeruginosa incubated for 24 hrs followed by biofilm resuspension in PBS and measured after 24 hrs; assay type: functional; how it was run: as §3
Staphylococcus aureus [45] = assay: Bactericidal activity against methicillin-resistant Staphylococcus aureus at MIC measured after drug wash out after 120 mins by time kill assay; assay type: functional; how it was run: as §4
Staphylococcus aureus [46] = assay: Antimicrobial activity against Staphylococcus aureus assessed as inhibition of microbial growth at 45 uM after 24 hrs; assay type: functional, organism-based; how it was run: as §1
Pseudomonas aeruginosa [47] = assay: Antimicrobial activity against Pseudomonas aeruginosa assessed as inhibition of microbial growth at 45 uM after 24 hrs; assay type: functional, organism-based; how it was run: as §1
Klebsiella pneumoniae [48] = assay: Antimicrobial activity against Klebsiella pneumoniae assessed as inhibition of microbial growth after 24 hrs; assay type: functional; how it was run: as §2

CCCCCCCN1C(=N)N(CCCC[C@H]2CNC(=N)N2CCC23C[C@H]4C[C@@H](C2)C[C@@H](C3)C4)C[C@@H]1CCCC
growth inhibition (GI) (Klebsiella pneumoniae [1]): Active
MBC90 (Pseudomonas aeruginosa [2]): 2.8 µM (≈ 1.51 µg/mL)
Selectivity Index [3]: 88
Ratio (Acinetobacter baumannii [4]): <=8
hemolysis at 0.25 h, 10 µM [5]: 0.34%
Selectivity Index [6]: 88
MIC (Enterobacter cloacae [7]): 1.7 µM
MBC90 (Acinetobacter baumannii [8]): 4.7 µM (≈ 2.54 µg/mL)
MBEC50 (Staphylococcus aureus [9]): 6.4 µM
Activity (Staphylococcus aureus [10]): inactive
Ratio (Staphylococcus aureus [11]): 16
MIC (Acinetobacter baumannii [12]): 1.7 µM
Activity (Pseudomonas aeruginosa [13]): inactive
Activity (Staphylococcus aureus [14]): Active
MBC90 (Klebsiella pneumoniae [15]): 2.6 µM (≈ 1.41 µg/mL)
MIC (Enterococcus faecium [16]): 1.7 µM
MBEC50 (Klebsiella pneumoniae [17]): 8.6 µM
Survival (Staphylococcus aureus [18]): 0.2%
Selectivity Index [19]: 88
Activity (Enterobacter cloacae [20]): inactive
MIC (Pseudomonas aeruginosa [21]): 1.7 µM
IC50 (A549): 146 µM
growth inhibition (GI) (Pseudomonas aeruginosa [22]): Active
viability at 48 h [23]: 53%
growth inhibition (GI) (Enterococcus faecium [24]): Active
MBEC50 (Enterobacter cloacae [25]): 15 µM
Ratio (Klebsiella pneumoniae [26]): <=8
Activity (Staphylococcus aureus [27]): inactive
Selectivity Index [28]: 88
MBEC50 (Acinetobacter baumannii [29]): 24 µM
MBC90 (Enterobacter cloacae [30]): 2.7 µM (≈ 1.46 µg/mL)
MIC (Staphylococcus aureus [31]): 1.7 µM
Ratio (Enterobacter cloacae [32]): <=8
MBC90 (Enterococcus faecium [33]): 3.6 µM (≈ 1.95 µg/mL)
MBC90 (Staphylococcus aureus [34]): 2.9 µM (≈ 1.57 µg/mL)
growth inhibition (GI) (Enterobacter cloacae [35]): Active
Activity (Enterococcus faecium [36]): inactive
MBEC50 (Enterococcus faecium [37]): 13 µM
Activity (Klebsiella pneumoniae [38]): inactive
Selectivity Index [39]: 88
Selectivity Index [40]: 88
Activity (Acinetobacter baumannii [41]): inactive
viability at 48 h, 225 µM [42]: 35%
growth inhibition (GI) (Acinetobacter baumannii [43]): Active
MBEC50 (Pseudomonas aeruginosa [44]): 5 µM
fold change (FC) (Staphylococcus aureus [45]): 2.5
growth inhibition (GI) (Staphylococcus aureus [46]): Active
growth inhibition (GI) (Pseudomonas aeruginosa [47]): Active
MIC (Klebsiella pneumoniae [48]): 1.7 µM
